From ChEMBL document CHEMBL1926573, “Synthesis, antiproliferative activity and genotoxicity of novel anthracene-containing aminophosphonates and a new anthracene-derived Schiff base” (Bioorg Med Chem, 2012)
In brackets after ≈: the same amount, converted by molar mass. Activity calls are given as the source filed them. The rule behind the calls is not given here.

Experiments:
Bone marrow cell [1] = assay: Induction of mitosis in ICR mouse bone marrow cells assessed as mitotic index at 100 mg/kg, ip after 48 hrs; format: functional; conditions: route intraperitoneal
Procedure, shortened: (§1)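 ICR mice (male and female, 20 ± 1.5 g; 4 males + 4 females per treated group, 10 per control group) given compound ip at 10 or 100 mg/kg; mitomycin C 3.5 mg/kg positive control, 0.9% saline negative control. Colchicine 0.4 mg/kg ip 1 h before femoral marrow harvest at 24 or 48 h. Cells put in 0.075 M KCl (37 °C, 20 min), fixed in methanol–acetic acid 3:1, stained with Giemsa. ≥50 metaphases scored per animal. Mitotic index counted in 1500 cells per animal. Group mean ± SEM, Student's t-test.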

[2] = Drug uptake in nuclear membrane of human HBL100 cells at non-toxic concentration after 24 hrs by fluorescent microscopic analysis; format: ADME, cell membranes; conditions: hbl-100, 24 h
Procedure, shortened: (§2)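 HBL-100 cells were seeded at 1×10^5/ml on diagnostic slides, adhered overnight (37.5 °C, 5% CO2), and exposed 24 h to non-toxic concentrations. Intrinsic anthracene fluorescence was imaged by fluorescence microscopy to locate subcellular distribution.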

647-V = assay: Cytotoxicity against human 647V cells after 24 hrs by MTT assay; format: functional, cell-based
Procedure, shortened: (§3)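 Human tumor lines were grown in RPMI 1640 (MCF-7, HBL-100) or high-glucose DMEM (others) with 10% FCS at 37.5 °C and 5% CO2. Cells were seeded at 1×10^4/well, allowed to adhere 24 h, then exposed 24 h to 1–0.0681 mg/ml (1.47-fold dilutions) from DMSO stock diluted in PBS, with DMSO ≤1%. Doxorubicin was the reference. MTT-formazan was read at 580 nm. IC50 by non-linear regression; mean ± SD of three experiments.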

MDA-MB-231 = assay: Cytotoxicity against human MDA-MB-231 cells after 24 hrs by MTT assay; format: functional, cell-based; conditions: MDA-MB-231, 24 h; procedure, shortened: as §3
Bone marrow cell [3] = assay: Induction of mitosis in ICR mouse bone marrow cells assessed as mitotic index at 100 mg/kg, ip after 24 hrs; format: functional; conditions: route intraperitoneal; procedure, shortened: as §1
Bone marrow cell [4] = assay: Induction of mitosis in ICR mouse bone marrow cells assessed as mitotic index at 10 mg/kg, ip after 24 hrs; format: functional; conditions: route intraperitoneal; procedure, shortened: as §1
HeLa = assay: Cytotoxicity against human HeLa cells after 24 hrs by MTT assay; format: functional, cell-based; procedure, shortened: as §3
Bone marrow cell [5] = assay: Induction of clastogenic effect in ICR mouse bone marrow cells assessed as chromosomal aberration at 100 mg/kg, ip after 48 hrs; format: functional; conditions: route intraperitoneal; procedure, shortened: as §1
Bone marrow cell [6] = assay: Induction of mitosis in ICR mouse bone marrow cells assessed as mitotic index at 10 mg/kg, ip after 48 hrs; format: functional; conditions: route intraperitoneal; procedure, shortened: as §1
Bone marrow cell [7] = assay: Induction of clastogenic effect in ICR mouse bone marrow cells assessed as chromosomal aberration at 100 mg/kg, ip after 24 hrs; format: functional; conditions: route intraperitoneal; procedure, shortened: as §1
MCF7 = assay: Cytotoxicity against human MCF7 cells after 24 hrs by MTT assay; format: functional, cell-based; conditions: MCF7, 24 h; procedure, shortened: as §3
HBL-100 [8] = assay: Cytotoxicity against human HBL100 cells after 24 hrs by MTT assay; format: functional, cell-based; conditions: HBL-100, 24 h; procedure, shortened: as §3
[9] = Drug uptake in nuclei of human HBL100 cells at non-toxic concentration after 24 hrs by fluorescent microscopic analysis; format: ADME, cell-based, Nucleus; conditions: hbl-100, 24 h; procedure, shortened: as §2
HepG2 = assay: Cytotoxicity against human HepG2 cells after 24 hrs by MTT assay; format: functional, cell-based; conditions: HepG2, 24 h; procedure, shortened: as §3
HT-29 = assay: Cytotoxicity against human HT-29 cells after 24 hrs by MTT assay; format: functional, cell-based; conditions: HT-29, 24 h; procedure, shortened: as §3
Bone marrow cell [10] = assay: Induction of clastogenic effect in ICR mouse bone marrow cells assessed as chromosomal aberration at 10 mg/kg, ip after 48 hrs; format: functional; conditions: route intraperitoneal; procedure, shortened: as §1
Bone marrow cell [11] = assay: Induction of clastogenic effect in ICR mouse bone marrow cells assessed as chromosomal aberration at 10 mg/kg, ip after 24 hrs; format: functional; conditions: route intraperitoneal; procedure, shortened: as §1
Bone marrow cell [12] = assay: Induction of mitosis in ICR mouse bone marrow cells assessed as mitotic index at 3.5 mg/kg, ip after 48 hrs; format: functional; conditions: route intraperitoneal; procedure, shortened: as §1
Bone marrow cell [13] = assay: Induction of mitosis in ICR mouse bone marrow cells assessed as mitotic index at 3.5 mg/kg, ip after 24 hrs; format: functional; conditions: route intraperitoneal; procedure, shortened: as §1
Bone marrow cell [14] = assay: Induction of clastogenic effect in ICR mouse bone marrow cells assessed as chromosomal aberration at 3.5 mg/kg, ip after 24 hrs; format: functional; conditions: route intraperitoneal; procedure, shortened: as §1
Bone marrow cell [15] = assay: Induction of clastogenic effect in ICR mouse bone marrow cells assessed as chromosomal aberration at 3.5 mg/kg, ip after 48 hrs; format: functional; conditions: route intraperitoneal; procedure, shortened: as §1
Bone marrow cell [16] = assay: Induction of clastogenic effect in ICR mouse bone marrow cells assessed as rearrangement in centromere to centromeric fusion at 3.5 mg/kg, ip after 24 hrs; format: functional; conditions: route intraperitoneal; procedure, shortened: as §1
Bone marrow cell [17] = assay: Induction of clastogenic effect in ICR mouse bone marrow cells assessed as chromosomal breaks and fragmentation at 3.5 mg/kg, ip after 24 hrs; format: functional; conditions: route intraperitoneal; procedure, shortened: as §1
[18] = Drug uptake in cytoplasm of human HBL100 cells at non-toxic concentration after 24 hrs by fluorescent microscopic analysis; format: ADME, cell-based; conditions: hbl-100, 24 h; procedure, shortened: as §2
Bone marrow cell [19] = assay: Induction of clastogenic effect in ICR mouse bone marrow cells assessed as chromosomal breaks and fragmentation at 10 to 100 mg/kg, ip; format: functional; conditions: dose mg/kg 10-100; route intraperitoneal; procedure, shortened: as §1
Bone marrow cell [20] = assay: Induction of clastogenic effect in ICR mouse bone marrow cells assessed as rearrangement in centromere to centromeric fusion at 10 to 100 mg/kg, ip; format: functional; conditions: dose mg/kg 10-100; route intraperitoneal; procedure, shortened: as §1
Bone marrow cell [21] = assay: Antiproliferative activity in ICR mouse bone marrow cells assessed as inhibition of cell division at 10 to 100 mg/kg, ip measured after 48 hrs; format: functional, organism-based; procedure, shortened: as §1
HBL-100 [22] = assay: Ratio of Doxorubicin IC50 to compound IC50 for human HBL100 cells after 24 hrs by MTT assay; format: functional

SMILES	Activity (Bone marrow cell [1])	IC50 (647-V) [µg/mL]	IC50 (MDA-MB-231) [µg/mL]	Activity (Bone marrow cell [3])	Activity (Bone marrow cell [4])	IC50 (HeLa) [µg/mL]	Activity (Bone marrow cell [5]) [%]	Activity (Bone marrow cell [6])	Activity (Bone marrow cell [7]) [%]	IC50 (MCF7) [µg/mL]	IC50 (HBL-100 [8]) [µg/mL]	IC50 (HepG2) [µg/mL]	IC50 (HT-29) [µg/mL]	Activity (Bone marrow cell [10]) [%]	Activity (Bone marrow cell [11]) [%]	also measured
CCOP(=O)(OCC)C(Nc1ccc(C)cc1)c1c2ccccc2cc2ccccc12 (configuration not stated)	11.8 ‰	> 2000	> 2000	16.1 ‰	13.4 ‰	1940 (≈ 4480 µM)	8	11.9 ‰	8.5	> 2000	730 (≈ 1680 µM)	> 2000	> 2000	6	4.75	Drug uptake [2]: Active; Drug uptake [9]: Active
CO[C@@]12[C@H](COC(N)=O)C3=C(C(=O)C(C)=C(N)C3=O)N1C[C@@H]1N[C@@H]12 [MITOMYCIN]	–	–	–	–	–	–	–	–	–	–	–	–	–	–	–	Activity (Bone marrow cell [12]): 7.29 ‰; Activity (Bone marrow cell [13]): 5.49 ‰; Activity (Bone marrow cell [14]): 30.5%; Activity (Bone marrow cell [15]): 15.8%; Activity (Bone marrow cell [16]): 24.9%; Activity (Bone marrow cell [17]): 75.1%
Cc1ccc(/N=C/c2c3ccccc3cc3ccccc23)cc1	11.7 ‰	130 (≈ 440 µM)	120 (≈ 406 µM)	10.7 ‰	12.6 ‰	170 (≈ 576 µM)	6.5	8.45 ‰	6.57	450 (≈ 1520 µM)	310 (≈ 1050 µM)	180 (≈ 609 µM)	80 (≈ 271 µM)	5	5.25	Drug uptake [18]: Active; Activity (Bone marrow cell [19]): 35.6%; Activity (Bone marrow cell [20]): 62.17%
COc1cccc2c1C(=O)c1c(O)c3c(c(O)c1C2=O)C[C@@](O)(C(=O)CO)C[C@@H]3O[C@H]1C[C@H](N)[C@H](O)[C@H](C)O1.Cl [DOXORUBICIN HYDROCHLORIDE]	–	< 68	< 68	–	–	< 68	–	–	–	< 68	140	< 68	580	–	–	–
C(=N\Cc1ccco1)/c1c2ccccc2cc2ccccc12	15.2 ‰	80 (≈ 280 µM)	450 (≈ 1580 µM)	12.4 ‰	11.3 ‰	360 (≈ 1260 µM)	5.5	10.2 ‰	5.5	260 (≈ 911 µM)	460 (≈ 1610 µM)	120 (≈ 421 µM)	200 (≈ 701 µM)	4.43	4.75	Activity (Bone marrow cell [21]): inactive
CCOP(=O)(OCC)C(NCc1ccco1)c1c2ccccc2cc2ccccc12 (configuration not stated)	–	70 (≈ 165 µM)	70 (≈ 165 µM)	–	15.1 ‰	120 (≈ 283 µM)	–	10.1 ‰	–	100 (≈ 236 µM)	70 (≈ 165 µM)	110 (≈ 260 µM)	110 (≈ 260 µM)	4.75	6.25	Ratio IC50 (HBL-100 [22]): 2
COP(=O)(OC)C(Nc1ccc(C)cc1)c1c2ccccc2cc2ccccc12 (configuration not stated)	14.1 ‰	600 (≈ 1480 µM)	880 (≈ 2170 µM)	12 ‰	12.6 ‰	> 2000	6	15.6 ‰	5.5	450 (≈ 1110 µM)	20 (≈ 49.3 µM)	830 (≈ 2050 µM)	> 2000	4.75	4	Activity (Bone marrow cell [21]): inactive
